IC50 and Activity data for 12 compounds are collected here from ChEMBL document CHEMBL1148965, “Cytotoxic and other metabolites of Aspergillus inhabiting the rhizosphere of Sonoran desert plants” (J Nat Prod, 2004).

Active and inactive are the calls of the source. The rule behind the calls is not given here.

In data set [1] the test system is MIA PaCa-2. The data set can be described thus: Cytotoxicity against human MIAPaCa2 cells by MTT assay. The data set is classed as functional, cell-based. A digest of the protocol:
(§1)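 Cells were exposed to DMSO-dissolved samples for 72 h in RPMI-1640 with 10% fetal bovine serum. Viability was read by tetrazolium (MTT) colorimetry. IC50 was taken as the concentration giving 50% inhibition of cell proliferation/survival. WI-38 are normal human primary fibroblasts.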

A short description of data set [2]: Cytotoxicity against human WI38 cells by MTT assay. The data set is classed as cell-based. The following applies: WI-38. The gist of the method:
as §1
For orientation: Tetrazolium assays rely on reduction of a dye to a coloured formazan, in cell work by metabolically active cells.

In data set [3] the test system is NCI-H460. Description: Cytotoxicity against human NCI-H460 cells by MTT assay. Format: functional, cell-based. A digest of the protocol:
as §1

In data set [4] the test system is MCF7. Description: Cytotoxicity against human MCF7 cells by MTT assay. The data set is classed as functional, cell-based. The gist of the method:
as §1

Data set [5] concerns SF-268. The data set can be described thus: Cytotoxicity against human SF268 cells by MTT assay. The data set is classed as functional, cell-based. The gist of the method:
as §1

Data set [6] relates to SF-268. The data set can be described thus: Cytotoxicity against human SF268 cells at 10 ug/mL by MTT assay. The data set is classed as functional, cell-based.
The test system of data set [7] is MCF7. Description: Cytotoxicity against human MCF7 cells at 10 ug/mL by MTT assay. Format: functional, cell-based.
For data set [8], the system named is NCI-H460. The data set can be described thus: Cytotoxicity against human NCI-H460 cells at 10 ug/mL by MTT assay. The data set is classed as functional, cell-based.
Data set [9] can be described thus: Cytotoxicity against human WI38 cells at 10 ug/mL by MTT assay. Format: cell-based. The following applies: wi-38.
The test system of data set [10] is MIA PaCa-2. The data set can be described thus: Cytotoxicity against human MIAPaCa2 cells at 10 ug/mL by MTT assay. Format: functional, cell-based.

`C[C@H]1CCCC(O)CC(=O)c2c(O)cc(O)cc2CC(=O)O1` (stereo not given in full): the IC50 in data set [1] was found to be 3.3 µM; in data set [2] it was 11.6 µM; in data set [3], 2.1 µM; in [4] it was 2 µM; in data set [5], 4.1 µM.
For `C=CC(C)(C)c1[nH]c2ccccc2c1C1=C(O)C(=O)C(c2c[nH]c3ccccc23)=C(CC=C(C)C)C1=O` [TERREQUINONE A], the IC50 in [1] stood at 5.4 µM; in [3], 5.6 µM; in [4], 6.8 µM; in data set [5], 13.9 µM.
For the compound `CC/C=C/C=C/[C@]1(C)OC(CC(C)O)=CC1=O` (stereo not given in full) [TERREFURANONE], the result in data set [6], in data set [7], in data set [8] and in [10] was inactive. For the same compound, the Activity entry in data set [9] is recorded as “Non-toxic”.
For the compound `COc1cccc2c1C(=O)c1c(O)c3c(c(O)c1C2=O)C[C@@](O)(C(=O)CO)C[C@@H]3O[C@H]1C[C@H](N)[C@H](O)[C@H](C)O1` [DOXORUBICIN], the results for the half-inhibitory concentration (IC50) in [2] and in data set [3] were 0.3 µM and 0.01 µM, respectively.
Turning to `COC1=CC(=O)OC1(O)C(C)C` (stereo not given), the outcome in data set [6], in data set [7], in [8] and in [10] was inactive. In data set [9], the Activity entry is “Non-toxic”.
Take `C=CC(C)(C)[C@]12CC3C(=O)Nc4ccccc4C(=O)N3[C@H]1N(C(C)=O)c1ccccc12` (stereo not given in full): the result in [6], in [7], in [8] and in data set [10] was inactive. Moreover, in [9], the Activity result is on record as “Non-toxic”.
Consider `COCC(C)C1(O)OC(=O)C=C1OC` (stereo not given), for which the outcome in data set [6], in data set [7], in [8] and in data set [10] was inactive. Besides, in data set [9], the Activity entry is “Non-toxic”.
Take `COC1=CC(=O)C[C@](C)(O)[C@H]1O` (relative stereo): the outcome in [6], in data set [7], in data set [8] and in data set [10] was inactive. Besides, the Activity result in data set [9] was “Non-toxic”.
As to `C/C=C/C1=CC(=O)[C@](C)(/C=C/C=C/CC)O1`, the half-maximal inhibitory concentration (IC50) worked out at 6.3 µM in data set [1], 5.5 µM in data set [3], 11.7 µM in [4] and 6.8 µM in data set [5].
Regarding `C=C(C)C1(O)OC(=O)C=C1OC` (stereo not given) [PENICILLIC ACID], the IC50 worked out at 8 µM in data set [1]; 57.5 µM in [2]; 5.8 µM in data set [3]; 12.8 µM in data set [4]; 20 µM in data set [5].
Taken in the same sequence, the figures for `C[C@H]1CCC/C=C/C(=O)c2c(O)cc(O)cc2CC(=O)O1` [DEHYDROCURVULARIN] were 1.9 µM, 3.6 µM, 1.1 µM, 1.3 µM and 2.5 µM.
Turning to `COC1CCC[C@H](C)OC(=O)Cc2cc(O)cc(O)c2C(=O)C1` (stereo not given in full), the half-maximal inhibitory concentration (IC50) in [1] was determined as 1.2 µM; in [2] it was 1.7 µM; in data set [3], 0.9 µM; in [4] it was 0.6 µM; in data set [5], 0.9 µM.

Usually IC50 stands for the concentration at which inhibition is half-maximal.
